Reference: ChEMBL document CHEMBL1154876, “Synthesis and antimicrobial studies on novel sulfonamides containing 4-azidomethyl coumarin” (2010)
≈ marks a conversion by molar mass, not a printed value.

Legend:
Format in all cases: functional
Aspergillus niger = assay: Antifungal activity against Aspergillus niger after 48 to 72 hrs by broth microdilution method
Summary of the method: (§1)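 Test compounds were prepared as 10 mg/ml DMSO stocks and serially diluted twofold in Sabouraud's dextrose broth over 500, 250, 125, 62.5, 31.25, 16, 8, 4, 2 and 1, alongside fluconazole as reference. Plates were inoculated with 1–5 × 10⁴ cfu/ml and held at 25 °C for 48–72 h. The MIC was the lowest concentration showing no visible growth.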

Mucor = assay: Antifungal activity against Mucor fuscus after 48 to 72 hrs by broth micro dilution method; summary of the method: as §1
Penicillium chrysogenum = assay: Antifungal activity against Penicillium chrysogenum after 48 to 72 hrs by broth microdilution method; summary of the method: as §1
Klebsiella pneumoniae = assay: Antibacterial activity against Klebsiella pneumoniae MTCC 3384 after 18 hrs by broth microdilution method; conditions: MTCC 3384, 18 h
Staphylococcus aureus = assay: Antibacterial activity against Staphylococcus aureus MTCC 3160 after 18 hrs by broth microdilution method; conditions: MTCC 3160, 18 h
Bacillus subtilis = assay: Antibacterial activity against Bacillus subtilis MTCC 297 after 18 hrs by broth microdilution method; conditions: MTCC 297, 18 h
Candida albicans = assay: Antifungal activity against Candida albicans after 48 to 72 hrs by broth microdilution method; summary of the method: as §1
Pseudomonas aeruginosa = assay: Antibacterial activity against Pseudomonas aeruginosa MTCC 1034 after 18 hrs by broth microdilution method; conditions: MTCC 1034, 18 h
Fusarium oxysporum = assay: Antifungal activity against Fusarium oxysporum after 48 to 72 hrs by broth microdilution method; summary of the method: as §1
Escherichia coli = assay: Antibacterial activity against Escherichia coli MTCC 1089 after 18 hrs by broth microdilution method; conditions: MTCC 1089, 18 h
Enterococcus faecalis = assay: Antibacterial activity against Streptococcus faecalis MTCC 3382 after 18 hrs by broth microdilution method; conditions: MTCC 3382, 18 h
Aspergillus fumigatus = assay: Antifungal activity against Aspergillus fumigatus after 48 to 72 hrs by broth microdilution method; summary of the method: as §1

Compound	MIC (Aspergillus niger)	MIC (Mucor)	MIC (Penicillium chrysogenum)	MIC (Klebsiella pneumoniae)	MIC (Staphylococcus aureus)	MIC (Bacillus subtilis)	MIC (Candida albicans)	MIC (Pseudomonas aeruginosa)	MIC (Fusarium oxysporum)	MIC (Escherichia coli)	MIC (Enterococcus faecalis)	MIC (Aspergillus fumigatus)
Cc1ccc(NS(=O)(=O)c2cc3c(CN=[N+]=[N-])cc(=O)oc3cc2C)cc1C	4 µg/mL (≈ 10 µM)	1 µg/mL (≈ 2.51 µM)	2 µg/mL (≈ 5.02 µM)	125 µg/mL (≈ 314 µM)	4 µg/mL (≈ 10 µM)	31.2 µg/mL (≈ 78.4 µM)	8 µg/mL (≈ 20.1 µM)	125 µg/mL (≈ 314 µM)	1 µg/mL (≈ 2.51 µM)	125 µg/mL (≈ 314 µM)	8 µg/mL (≈ 20.1 µM)	8 µg/mL (≈ 20.1 µM)
Cc1cc2oc(=O)cc(CN=[N+]=[N-])c2cc1S(=O)(=O)Nc1ccc(Cl)c(Cl)c1	16 µg/mL (≈ 36.4 µM)	31.2 µg/mL (≈ 71.1 µM)	2 µg/mL (≈ 4.55 µM)	1 µg/mL (≈ 2.28 µM)	4 µg/mL (≈ 9.11 µM)	2 µg/mL (≈ 4.55 µM)	16 µg/mL (≈ 36.4 µM)	8 µg/mL (≈ 18.2 µM)	1 µg/mL (≈ 2.28 µM)	> 500 µg/mL	16 µg/mL (≈ 36.4 µM)	31.2 µg/mL (≈ 71.1 µM)
Cc1cc2oc(=O)cc(CN=[N+]=[N-])c2cc1S(=O)(=O)Nc1ccc(Cl)cc1[N+](=O)[O-]	62.5 µg/mL (≈ 139 µM)	8 µg/mL (≈ 17.8 µM)	125 µg/mL (≈ 278 µM)	16 µg/mL (≈ 35.6 µM)	4 µg/mL (≈ 8.89 µM)	250 µg/mL (≈ 556 µM)	16 µg/mL (≈ 35.6 µM)	8 µg/mL (≈ 17.8 µM)	1 µg/mL (≈ 2.22 µM)	> 500 µg/mL	4 µg/mL (≈ 8.89 µM)	> 500 µg/mL
Cc1cccc(NS(=O)(=O)c2cc3c(CN=[N+]=[N-])cc(=O)oc3cc2C)c1	1 µg/mL (≈ 2.6 µM)	62.5 µg/mL (≈ 163 µM)	8 µg/mL (≈ 20.8 µM)	4 µg/mL (≈ 10.4 µM)	16 µg/mL (≈ 41.6 µM)	16 µg/mL (≈ 41.6 µM)	4 µg/mL (≈ 10.4 µM)	2 µg/mL (≈ 5.2 µM)	125 µg/mL (≈ 325 µM)	> 500 µg/mL	250 µg/mL (≈ 650 µM)	8 µg/mL (≈ 20.8 µM)
Cc1cc2oc(=O)cc(CN=[N+]=[N-])c2cc1S(=O)(=O)Nc1ccc(Cl)cc1Cl	250 µg/mL (≈ 569 µM)	16 µg/mL (≈ 36.4 µM)	62.5 µg/mL (≈ 142 µM)	2 µg/mL (≈ 4.55 µM)	31.2 µg/mL (≈ 71.1 µM)	250 µg/mL (≈ 569 µM)	8 µg/mL (≈ 18.2 µM)	2 µg/mL (≈ 4.55 µM)	1 µg/mL (≈ 2.28 µM)	> 500 µg/mL	1 µg/mL (≈ 2.28 µM)	250 µg/mL (≈ 569 µM)
Cc1cc2oc(=O)cc(CBr)c2cc1S(=O)(=O)Cl	4 µg/mL (≈ 11.4 µM)	1 µg/mL (≈ 2.84 µM)	1 µg/mL (≈ 2.84 µM)	125 µg/mL (≈ 356 µM)	16 µg/mL (≈ 45.5 µM)	16 µg/mL (≈ 45.5 µM)	8 µg/mL (≈ 22.8 µM)	125 µg/mL (≈ 356 µM)	1 µg/mL (≈ 2.84 µM)	125 µg/mL (≈ 356 µM)	16 µg/mL (≈ 45.5 µM)	4 µg/mL (≈ 11.4 µM)
COc1cccc(NS(=O)(=O)c2cc3c(CN=[N+]=[N-])cc(=O)oc3cc2C)c1	2 µg/mL (≈ 4.99 µM)	4 µg/mL (≈ 9.99 µM)	125 µg/mL (≈ 312 µM)	2 µg/mL (≈ 4.99 µM)	16 µg/mL (≈ 40 µM)	> 500 µg/mL	8 µg/mL (≈ 20 µM)	1 µg/mL (≈ 2.5 µM)	1 µg/mL (≈ 2.5 µM)	> 500 µg/mL	1 µg/mL (≈ 2.5 µM)	31.2 µg/mL (≈ 78 µM)
Cc1cc2oc(=O)cc(CN=[N+]=[N-])c2cc1S(=O)(=O)Nc1cccc2ccccc12	1 µg/mL (≈ 2.38 µM)	31.2 µg/mL (≈ 74.3 µM)	16 µg/mL (≈ 38.1 µM)	1 µg/mL (≈ 2.38 µM)	16 µg/mL (≈ 38.1 µM)	> 500 µg/mL	8 µg/mL (≈ 19 µM)	8 µg/mL (≈ 19 µM)	1 µg/mL (≈ 2.38 µM)	> 500 µg/mL	2 µg/mL (≈ 4.76 µM)	2 µg/mL (≈ 4.76 µM)
Cc1cc2oc(=O)cc(CN=[N+]=[N-])c2cc1S(=O)(=O)Nc1cc([N+](=O)[O-])ccc1Cl	8 µg/mL (≈ 17.8 µM)	62.5 µg/mL (≈ 139 µM)	125 µg/mL (≈ 278 µM)	62.5 µg/mL (≈ 139 µM)	2 µg/mL (≈ 4.45 µM)	125 µg/mL (≈ 278 µM)	4 µg/mL (≈ 8.89 µM)	2 µg/mL (≈ 4.45 µM)	1 µg/mL (≈ 2.22 µM)	> 500 µg/mL	2 µg/mL (≈ 4.45 µM)	2 µg/mL (≈ 4.45 µM)
Cc1ccc(NS(=O)(=O)c2cc3c(CN=[N+]=[N-])cc(=O)oc3cc2C)cc1	4 µg/mL (≈ 10.4 µM)	62.5 µg/mL (≈ 163 µM)	16 µg/mL (≈ 41.6 µM)	1 µg/mL (≈ 2.6 µM)	16 µg/mL (≈ 41.6 µM)	8 µg/mL (≈ 20.8 µM)	1 µg/mL (≈ 2.6 µM)	125 µg/mL (≈ 325 µM)	1 µg/mL (≈ 2.6 µM)	> 500 µg/mL	16 µg/mL (≈ 41.6 µM)	16 µg/mL (≈ 41.6 µM)
Cc1cc2oc(=O)cc(CN=[N+]=[N-])c2cc1S(=O)(=O)Nc1ccccc1[N+](=O)[O-]	8 µg/mL (≈ 19.3 µM)	8 µg/mL (≈ 19.3 µM)	4 µg/mL (≈ 9.63 µM)	16 µg/mL (≈ 38.5 µM)	1 µg/mL (≈ 2.41 µM)	62.5 µg/mL (≈ 150 µM)	250 µg/mL (≈ 602 µM)	4 µg/mL (≈ 9.63 µM)	1 µg/mL (≈ 2.41 µM)	> 500 µg/mL	1 µg/mL (≈ 2.41 µM)	8 µg/mL (≈ 19.3 µM)
COc1ccc(NS(=O)(=O)c2cc3c(CN=[N+]=[N-])cc(=O)oc3cc2C)cc1	2 µg/mL (≈ 4.99 µM)	250 µg/mL (≈ 624 µM)	250 µg/mL (≈ 624 µM)	1 µg/mL (≈ 2.5 µM)	4 µg/mL (≈ 9.99 µM)	> 500 µg/mL	8 µg/mL (≈ 20 µM)	8 µg/mL (≈ 20 µM)	1 µg/mL (≈ 2.5 µM)	250 µg/mL (≈ 624 µM)	1 µg/mL (≈ 2.5 µM)	2 µg/mL (≈ 4.99 µM)
OC(Cn1cncn1)(Cn1cncn1)c1ccc(F)cc1F [FLUCONAZOLE]	8 µg/mL (≈ 26.1 µM)	8 µg/mL (≈ 26.1 µM)	8 µg/mL (≈ 26.1 µM)				8 µg/mL (≈ 26.1 µM)		8 µg/mL (≈ 26.1 µM)			8 µg/mL (≈ 26.1 µM)
